Assay results from ChEMBL document CHEMBL5096186, “Design, Synthesis, and Biological Evaluation of Novel Pyrimido[4,5-b]indole Derivatives Against Gram-Negative Multidrug-Resistant Pathogens” (J Med Chem, 2021).
Converted amounts (≈) assume the structure as drawn.

Key:
[1] = target: T1, hERG (KCNH2) potassium channel (Homo sapiens, UniProt Q12809); assay: Inhibition of hERG potassium channel assessed as maximum inhibition rate at 3 uM at -80 mV holding potential incubated for 120 seconds by whole cell-automated voltage clamp analysis assay relative to control; format: toxicity; conditions: time 120 sec
Procedure, shortened: (§1)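 Automated whole-cell patch clamp, holding potential −80 mV. Voltage protocol applied every 20 s. Baseline set with external solution containing 0.1% DMSO and stabilised 3 min. Compound applied until steady state, at least 3 min, then washout. Maximum tested concentration 40 μM, or 3 μM for cisapride as positive control.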

[2] = target: T1, hERG (KCNH2) potassium channel; assay: Inhibition of hERG potassium channel assessed as maximum inhibition rate at 40 uM at -80 mV holding potential incubated for 120 seconds by whole cell-automated voltage clamp analysis assay relative to control; format: toxicity; conditions: time 120 sec; procedure, shortened: as §1
[3] = target: Voltage-gated inwardly rectifying potassium channel KCNH2 (Homo sapiens, UniProt Q12809); assay: Inhibition of hERG potassium channel assessed as […] at -80 mV holding potential incubated for 120 seconds by whole cell-automated voltage clamp analysis assay; format: toxicity; procedure, shortened: as §1
Escherichia coli [4] = assay: Antibacterial activity against ESBL-producing multidrug resistant Escherichia coli assessed as reduction in bacterial growth incubated for 18 to 20 hrs by CLSI based microdilution method; format: functional; conditions: time 18-20 hrs
Procedure, shortened: (§2)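 Broth microdilution per CLSI. Compounds dissolved in DMSO (levofloxacin and meropenem in water) as 64 μg/mL stock, then serial twofold dilutions in broth giving 64 to 0.008 μg/mL. […] Clinical isolates tested as several strains per group; racemic GP-1 served as positive control; values given as MIC ranges.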

Escherichia coli [5] = assay: Antibacterial activity against multidrug resistant wild type Escherichia coli ATCC BAA-2340 assessed as reduction in bacterial growth incubated for 18 to 20 hrs by CLSI based microdilution method; format: functional; conditions: time 18-20 hrs; procedure, shortened: as §2
Escherichia coli [6] = assay: Antibacterial activity against multidrug resistant wild type Escherichia coli NCTC 13353 assessed as reduction in bacterial growth incubated for 18 to 20 hrs by CLSI based microdilution method; format: functional; conditions: time 18-20 hrs; procedure, shortened: as §2
Klebsiella pneumoniae [7] = assay: Antibacterial activity against KPC2-producing multidrug resistant Klebsiella pneumoniae assessed as reduction in bacterial growth incubated for 18 to 20 hrs by CLSI based microdilution method; format: functional; conditions: time 18-20 hrs; procedure, shortened: as §2
Klebsiella pneumoniae [8] = assay: Antibacterial activity agains wild type Klebsiella pneumoniae ATCC BAA-1705 assessed as reduction in bacterial growth incubated for 18 to 20 hrs by CLSI based microdilution method; format: functional; conditions: time 18-20 hrs
Procedure, shortened: (§3)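 CLSI broth microdilution. Compounds in DMSO (levofloxacin and meropenem in water), serial twofold dilutions in broth, 64 to 0.008 μg/mL. […] Results reported as MIC ranges across strains.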

Klebsiella pneumoniae [9] = assay: Antibacterial activity agains wild type Klebsiella pneumoniae ATCC BAA-2470 assessed as reduction in bacterial growth incubated for 18 to 20 hrs by CLSI based microdilution method; format: functional; conditions: time 18-20 hrs; procedure, shortened: as §2
Acinetobacter baumannii [10] = assay: Antibacterial activity agains OXA23-producing multidrug resistant Acinetobacter baumannii assessed as reduction in bacterial growth incubated for 18 to 20 hrs by CLSI based microdilution method; format: functional; conditions: time 18-20 hrs; procedure, shortened: as §2
Acinetobacter baumannii [11] = assay: Antibacterial activity against wild type Acinetobacter baumannii NCTC 13304 assessed as reduction in bacterial growth incubated for 18 to 20 hrs by CLSI based microdilution method; format: functional; conditions: time 18-20 hrs; procedure, shortened: as §2
Pseudomonas aeruginosa [12] = assay: Antibacterial activity against IMP4-producing multidrug resistant Pseudomonas aeruginosa assessed as reduction in bacterial growth incubated for 18 to 20 hrs by CLSI based microdilution method; format: functional; conditions: time 18-20 hrs; procedure, shortened: as §2
Pseudomonas aeruginosa [13] = assay: Antibacterial activity against wild type Pseudomonas aeruginosa ATCC 27853 assessed as reduction in bacterial growth incubated for 18 to 20 hrs by CLSI based microdilution method; format: functional; conditions: time 18-20 hrs; procedure, shortened: as §3
[14] = Metabolic stability in rat liver microsome assessed as elimination half life at 0.1 uM in presence of NADPH incubated upto 60 mins by LC-MS/MS analysis; format: ADME; conditions: liver microsomes, read-out: beta t1/2
Procedure, shortened: (§4)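 Compound at 0.1 μM final, in 0.01% DMSO with 0.005% BSA. Incubated with rat or human liver microsomes at 0.33 mg/mL in 0.1 M Tris-HCl, pH 7.4, with 5 mM MgCl₂ and 1 mM NADPH, at 37 °C. Samples at 0, 7, 17, 30 and 60 min quenched with cold methanol and analysed by LC-MS/MS. Half-life, Cl_int and MF% derived as previously described.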

[15] = Metabolic stability in human liver microsome assessed as elimination half life at 0.1 uM in presence of NADPH incubated upto 60 mins by LC-MS/MS analysis; format: ADME; conditions: liver microsomes, read-out: beta t1/2; procedure, shortened: as §4
[16] = Metabolic stability in rat liver microsome assessed as intrinsic clearance at 0.1 uM in presence of NADPH incubated upto 60 mins by LC-MS/MS analysis; format: ADME; conditions: microsomes, 1 h; procedure, shortened: as §4
[17] = Metabolic stability in human liver microsome assessed as intrinsic clearance at 0.1 uM in presence of NADPH incubated upto 60 mins by LC-MS/MS analysis; format: ADME; conditions: microsomes, 1 h; procedure, shortened: as §4
[18] = Metabolic stability in rat liver microsome assessed as metabolic bioavailability at 0.1 uM in presence of NADPH incubated upto 60 mins by LC-MS/MS analysis; format: ADME; conditions: liver microsomes; procedure, shortened: as §4
[19] = Metabolic stability in human liver microsome assessed as metabolic bioavailability at 0.1 uM in presence of NADPH incubated upto 60 mins by LC-MS/MS analysis; format: ADME; conditions: liver microsomes; procedure, shortened: as §4
[20] = AUC (0 to infinity) in Sprague-Dawley rat at 5 mg/kg, iv measured upto 24 hrs by LC-MS/MS analysis; format: ADME, organism-based; design: time < 24 hrs, dose 5 mg/kg, route iv; conditions: in vivo
Procedure, shortened: (§5)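 Male Sprague-Dawley rats, n = 3 per group, single intravenous dose. For 4 mg/kg: 180–280 g rats, vehicle 5% DMSO + 5% EtOH + 40% PEG300 + 50% saline, blood from the retrobulbar vein at 0.05–24 h. For 5 and 20 mg/kg: 180–300 g rats, vehicle 5% DMSO + 5% solutol + 90% saline, sampled at 0.083–24 h. Plasma quantified by LC/MS/MS. Parameters from mean plasma concentration by noncompartmental analysis; values are mean ± standard deviation.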

[21] = Elimination half life in Sprague-Dawley rat at 5 mg/kg, iv measured upto 24 hrs by LC-MS/MS analysis; format: ADME, organism-based; conditions: in vivo, read-out: beta t1/2 (converted); procedure, shortened: as §5
[22] = MRT in Sprague-Dawley rat at 5 mg/kg, iv measured upto 24 hrs by LC-MS/MS analysis; format: ADME, organism-based; conditions: in vivo; procedure, shortened: as §5
[23] = Clearance in Sprague-Dawley rat at 5 mg/kg, iv measured upto 24 hrs by LC-MS/MS analysis; format: ADME, organism-based; conditions: in vivo; procedure, shortened: as §5
[24] = Volume of distribution at the steady state in Sprague-Dawley rat at 5 mg/kg, iv measured upto 24 hrs by LC-MS/MS analysis; format: ADME, organism-based; conditions: in vivo, read-out: Vdss; procedure, shortened: as §5
Staphylococcus aureus = assay: Antibacterial activity against methicillin-sensitive Staphylococcus aureus strains 15 1 to 4 assessed as reduction in bacterial growth incubated for 18 to 20 hrs by CLSI based microdilution method; format: functional; conditions: time 18-20 hrs; procedure, shortened: as §2
[25] = tested on: Staphylococcus epidermidis; assay: Antibacterial activity against methicillin-sensitive Staphylococcus epidermidis strains 15 1 to 4 assessed as reduction in bacterial growth incubated for 18 to 20 hrs by CLSI based microdilution method; format: functional; conditions: time 18-20 hrs; procedure, shortened: as §2
Escherichia coli [26] = assay: Antibacterial activity against ESBL-producing Escherichia coli ATCC 35218 strains 15 1 to 3 assessed as reduction in bacterial growth incubated for 18 to 20 hrs by CLSI based microdilution method; format: functional; conditions: time 18-20 hrs; procedure, shortened: as §3
Escherichia coli [27] = assay: Antibacterial activity against Escherichia coli ATCC 35218 strains 15 1 to 3 assessed as reduction in bacterial growth incubated for 18 to 20 hrs by CLSI based microdilution method; format: functional; conditions: time 18-20 hrs; procedure, shortened: as §3
Pseudomonas aeruginosa [28] = assay: Antibacterial activity against multidrug resistant Pseudomonas aeruginosa strains 15 1 to 3 assessed as reduction in bacterial growth incubated for 18 to 20 hrs by CLSI based microdilution method; format: functional; conditions: time 18-20 hrs; procedure, shortened: as §2
[29] = Cytotoxicity against human L02 cells assessed as cell viability measured for 48 hrs by CCK-8 assay; format: toxicity, cell-based
Procedure, shortened: (§6)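 Cells seeded at 1 × 10⁴ per well and grown for 48 h. Then exposed to test articles at 1–200 μM for another 48 h (n = 6). Viability by CCK-8 added for 2 h, absorbance read at 450 nm. CC50 calculated and reported as the mean.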

[30] = Cytotoxicity against human HEK293 cells assessed as cell viability measured for 48 hrs by CCK-8 assay; format: toxicity, cell-based; procedure, shortened: as §6

T1 sequence (Q12809 whole entry): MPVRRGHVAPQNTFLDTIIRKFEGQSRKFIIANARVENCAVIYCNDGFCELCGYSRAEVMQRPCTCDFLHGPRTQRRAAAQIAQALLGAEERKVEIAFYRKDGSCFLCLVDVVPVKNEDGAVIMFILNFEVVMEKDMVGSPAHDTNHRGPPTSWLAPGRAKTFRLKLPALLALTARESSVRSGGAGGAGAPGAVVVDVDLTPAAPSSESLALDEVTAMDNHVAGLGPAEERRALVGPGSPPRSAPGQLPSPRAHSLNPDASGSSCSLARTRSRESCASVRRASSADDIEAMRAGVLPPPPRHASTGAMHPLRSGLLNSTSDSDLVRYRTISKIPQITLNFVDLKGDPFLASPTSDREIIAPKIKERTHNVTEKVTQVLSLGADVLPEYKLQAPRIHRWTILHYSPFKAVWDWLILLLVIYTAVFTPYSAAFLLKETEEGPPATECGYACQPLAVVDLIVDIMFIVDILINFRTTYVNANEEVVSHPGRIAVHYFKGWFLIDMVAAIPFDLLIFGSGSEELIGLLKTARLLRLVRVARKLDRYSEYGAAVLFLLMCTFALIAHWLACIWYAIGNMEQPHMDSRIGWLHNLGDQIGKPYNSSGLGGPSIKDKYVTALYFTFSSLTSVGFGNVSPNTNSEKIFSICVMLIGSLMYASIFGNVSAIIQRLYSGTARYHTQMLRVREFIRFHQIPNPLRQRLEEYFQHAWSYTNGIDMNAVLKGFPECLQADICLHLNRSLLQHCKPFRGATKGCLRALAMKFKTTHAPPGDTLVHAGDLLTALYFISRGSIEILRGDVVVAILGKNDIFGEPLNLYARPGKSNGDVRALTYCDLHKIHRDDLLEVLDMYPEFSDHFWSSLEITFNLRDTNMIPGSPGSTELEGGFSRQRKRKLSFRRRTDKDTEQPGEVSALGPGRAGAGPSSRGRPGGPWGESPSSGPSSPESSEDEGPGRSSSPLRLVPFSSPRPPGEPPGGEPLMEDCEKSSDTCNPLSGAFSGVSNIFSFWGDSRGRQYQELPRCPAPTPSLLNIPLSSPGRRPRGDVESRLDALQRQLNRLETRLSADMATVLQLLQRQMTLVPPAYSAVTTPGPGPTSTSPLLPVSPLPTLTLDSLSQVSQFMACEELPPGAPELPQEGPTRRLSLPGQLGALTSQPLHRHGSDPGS
Sequence of Voltage-gated inwardly rectifying potassium channel KCNH2 (Q12809 whole entry): as above

Compound | inhibition at 2 min, 40 µM [2] [%] | IC50 [3] [µM] | MIC (Escherichia coli [4]) [µg/mL] | MIC (Escherichia coli [5]) [µg/mL] | MIC (Escherichia coli [6]) [µg/mL] | MIC (Klebsiella pneumoniae [7]) [µg/mL] | MIC (Klebsiella pneumoniae [8]) [µg/mL] | MIC (Klebsiella pneumoniae [9]) [µg/mL] | MIC (Acinetobacter baumannii [10]) [µg/mL] | MIC (Acinetobacter baumannii [11]) [µg/mL] | MIC (Pseudomonas aeruginosa [12]) [µg/mL] | MIC (Pseudomonas aeruginosa [13]) [µg/mL] | other results
COc1cc(N)c(Cl)cc1C(=O)NC1CCN(CCCOc2ccc(F)cc2)CC1OC (stereo not drawn) [CISAPRIDE MONOHYDRATE] |  |  |  |  |  |  |  |  |  |  |  |  | inhibition at 2 min, 3 µM [1]: 97.7%
[2H]C([2H])([2H])Nc1cc(F)cc2c1[nH]c1nc(Oc3cnc(C)nc3)nc(N3CC(=C(C)C(C)N)C3)c12 (stereo not drawn) | 14.2 | > 40 | 0.25 (≈ 0.554 µM) | 0.25 (≈ 0.554 µM) | 0.125 (≈ 0.277 µM) | 1 (≈ 2.21 µM) | 4 (≈ 8.86 µM) | 2 (≈ 4.43 µM) | 0.25 (≈ 0.554 µM) | 0.25 (≈ 0.554 µM) | 4 (≈ 8.86 µM) | 2 (≈ 4.43 µM) | half-life at 0.1 µM [14]: 0.337 h; half-life at 0.1 µM [15]: 3.47 h; CLH [16]: 104 mL/min/g; CLH [17]: 10.1 mL/min/g; Fh at 1 h, 0.1 µM [18]: 30%; Fh at 1 h, 0.1 µM [19]: 66%; AUC(0-inf) [20]: 696 ng·h/mL; half-life [21]: 7.2 h; MRT [22]: 5.9 h; clearance [23]: 121 mL/min/kg; Vd [24]: 43.2 L/kg
C=CCC(CN)=C1CN(c2nc(Oc3cnc(C)nc3)nc3[nH]c4c(NC)cc(F)cc4c23)C1 | 49.1 | > 40 | 0.5 (≈ 1.09 µM) | 0.5 (≈ 1.09 µM) | 0.25 (≈ 0.543 µM) | 2 (≈ 4.34 µM) | 4 (≈ 8.69 µM) | 2 (≈ 4.34 µM) | 0.25 (≈ 0.543 µM) | 0.25 (≈ 0.543 µM) | 8 (≈ 17.4 µM) | 4 (≈ 8.69 µM) | MIC (Staphylococcus aureus): < 0.008 µg/mL; MIC [25]: < 0.008 µg/mL; MIC (Escherichia coli [26]): 0.125 µg/mL (≈ 0.271 µM); MIC (Escherichia coli [27]): 0.06 µg/mL (≈ 0.13 µM); MIC (Pseudomonas aeruginosa [28]): 1 µg/mL (≈ 2.17 µM); CC50 at 48 h [29]: 6.99 µM; CC50 at 48 h [30]: 29 µM
